These results are taken from article PMC10558795 (Redox Biology, 2023).

Data set [1] deals with NRF2 (NRF2^WT-KYSE450) (Homo sapiens, UniProt Q16236). The data set can be described thus: CHX chase analysis of NRF2 half-life in KYSE450 cells. In kind it is cell-based. The following applies: PYR 10 μM, MIT 20 nM. In a few lines: (§1)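 Cells were grown in RPMI1640 GlutaMAX with 10% FBS and 1% penicillin/streptomycin at 37 °C, 5% CO₂. They were pre-incubated 4 h with test compound, then given 200 μg/ml cycloheximide to block protein synthesis. Cells were harvested at set time points after cycloheximide. Total lysates were run on SDS-PAGE and blotted for NRF2 and GAPDH, and band densities were used to calculate NRF2 half-life.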
Chain of NRF2 (NRF2^WT-KYSE450) (Q16236 whole entry): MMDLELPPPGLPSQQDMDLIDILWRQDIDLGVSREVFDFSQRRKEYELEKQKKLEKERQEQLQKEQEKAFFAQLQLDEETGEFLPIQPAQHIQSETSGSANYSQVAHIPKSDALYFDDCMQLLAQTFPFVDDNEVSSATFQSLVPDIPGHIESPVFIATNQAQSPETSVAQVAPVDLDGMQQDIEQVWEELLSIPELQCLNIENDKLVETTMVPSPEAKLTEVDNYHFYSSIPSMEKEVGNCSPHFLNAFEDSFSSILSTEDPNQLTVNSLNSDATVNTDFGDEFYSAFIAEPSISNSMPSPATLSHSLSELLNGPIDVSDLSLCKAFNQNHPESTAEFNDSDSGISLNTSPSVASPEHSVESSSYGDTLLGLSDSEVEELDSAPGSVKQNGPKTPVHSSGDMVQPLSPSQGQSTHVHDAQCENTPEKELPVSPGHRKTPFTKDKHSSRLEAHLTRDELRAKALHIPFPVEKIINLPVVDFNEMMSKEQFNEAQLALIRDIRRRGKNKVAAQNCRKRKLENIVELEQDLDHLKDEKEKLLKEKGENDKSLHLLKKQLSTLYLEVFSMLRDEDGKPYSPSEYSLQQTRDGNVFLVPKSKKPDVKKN

The test system of data set [2] is NRF2 and NQO1 expression in NRF2^Mut-KYSE180 cells. The data set can be described thus: Western blotting of NRF2 and NQO1 expression in KYSE180 cells. In kind it is cell-based, human. An outline of the steps: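 NRF2-mutant KYSE180 cells (37 °C, 5% CO₂) treated with test compound; nuclear and cytosolic fractions prepared with a nuclear extraction kit. Proteins separated by SDS-PAGE onto nitrocellulose, primary antibody overnight at 4 °C, chemiluminescence on film. Bands quantified by densitometry, mean ± SD, Student's t-test.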
For orientation: Immunoblotting shows a protein as a band on a membrane.

Data set [3] concerns the target NRF2 (NRF2^Mut-KYSE180) (Homo sapiens, UniProt Q16236, D77V). The data set can be described thus: CHX chase analysis of NRF2 half-life in KYSE180 cells. In kind it is cell-based. The following applies: PYR 10 μM, MIT 20 nM. An outline of the steps: as §1
The subject of data set [4] is adult wild-type mice. The experiment in a line: Dose-finding experiment in adult wild-type mice. In kind it is in vivo, mouse. In a few lines: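 Adult wild-type mice, n = 5 per group, dosed orally once daily for 4 weeks with test compound dissolved in N-methyl-2-pyrrolidone:PEG300 (1:9). Grooming, physical strength, movement and body weight tracked during dosing; blood collected for complete blood count, analysed by ANOVA.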

In data set [5] the test system is human NRF2 target genes in KYSE70 cells. The data set can be described thus: RNAseq of KYSE70 cells. The class given is cell-based. As to conditions: PYR 10 μM for 72 h, MIT 20 nM for 72 h. In a few lines:
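Total RNA from treated and control cells made into Illumina libraries and sequenced (150 bp). Reads aligned to hg38 with RefSeq annotation and counted per gene; DEGs called by fold-change cut-off and corrected p-values. Gene set enrichment analysis performed; overall NRF2 target-gene mRNA level calculated on natural log scale.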

The subject of data set [6] is NRF2 expression in Nrf2^WT MEEC. The experiment in a line: NRF2 expression in mouse esophageal epithelial cells. In kind it is cell-based. An outline of the steps:
(§2)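 Nuclear and cytosolic fractions prepared with an extraction kit, or whole-cell lysates in RIPA buffer. Proteins separated by SDS-PAGE, transferred to nitrocellulose, blocked and probed with primary antibody overnight at 4 °C. Chemiluminescence detected on film and quantified by densitometry; band data as mean ± SD, Student's t-test.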

Data set [7] has as its system NQO1-YFP H1299 cells. The experiment in a line: Cell viability. The class given is cell-based, human. The following applies: Homo sapiens, NCI-H1299, read-out: Cell viability (IC50, μM). In a few lines:
(§3)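 NQO1-YFP H1299 reporter cells (YFP in NQO1 intron 1, constitutive mCherry) were seeded 1000/well in 384-well plates and cultured overnight. Primary screen: 1 μM compound in 0.1% DMSO, one well each, with CDDO 200 nM and 0.1% DMSO controls. Retests used 10-point serial dilutions from 10 µM in triplicate, with brusatol control. Imaged at 0, 24, 48, 64 h (YFP = NRF2 activity, mCherry = viability); IC₅₀ by curve fit.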

Data set [8] addresses NRF2 ubiquitination (KYSE450) (Homo sapiens, UniProt Q16236). The experiment in a line: NRF2-IP and ubiquitin western blotting in KYSE450 cells. In kind it is cell-based. The following applies: NRF2^WT-KYSE450; PYR 10 μM, MIT 20 nM; only in the presence of MG132. An outline of the steps: (§4)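 Cells treated with test compound, then with or without MG132 (10 μM), lysed in RIPA buffer. Lysate precleared on protein G agarose 1 h at 4 °C, then incubated with 1 μg anti-NRF2 antibody overnight at 4 °C with rotation. Immunocomplexes captured on protein G agarose 1.5 h at 4 °C, washed, boiled in 2X SDS loading buffer at 95 °C for 5 min, and immunoblotted for ubiquitin.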

For data set [9], the system named is mouse NRF2 target genes in the esophageal epithelium. The experiment in a line: RNAseq of esophageal epithelium of Sox2CreER. The class given is in vivo. The following applies: PYR given after tamoxifen induction. In a few lines:
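Sox2CreER;LSL-Nrf2^E79Q/+ mice induced with tamoxifen (75 mg/kg/day i.p., 5 days), then dosed orally with test compound in N-methyl-2-pyrrolidone:PEG300 (1:9). Part of forestomach resected at Week 1; esophageal epithelium harvested at sacrifice, Week 3. Total RNA sequenced; data normalized; overall NRF2 target-gene expression calculated at natural log scale.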

Data set [10] deals with NRF2 and NQO1 expression in NRF2^Mut-KYSE70 cells. The data set can be described thus: Western blotting of NRF2 and NQO1 expression in KYSE70 cells. In kind it is cell-based, human. As to conditions: KYSE70 cells. An outline of the steps: as §2
Data set [11] concerns the target NRF2 ubiquitination (KYSE180) (Homo sapiens, UniProt Q16236, D77V). The experiment in a line: NRF2-IP and ubiquitin western blotting in KYSE180 cells. The class given is cell-based. The following applies: NRF2^Mut-KYSE180; PYR 10 μM, MIT 20 nM; presence or absence of MG132. In a few lines:
as §4

For data set [12] the following is noted: mice, i.p., cited from earlier work.
Data set [13] concerns NRF2 activity (NQO1-YFP signal, CDDO-activated). The experiment in a line: High-throughput screen and dose response: NRF2 activity. In kind it is cell-based, human. As to conditions: Homo sapiens, NCI-H1299, read-out: NRF2 inhibition (IC50, μM). In a few lines:
as §3

Data set [14] deals with NRF2-ARE binding (Homo sapiens, UniProt Q16236, W24C). The experiment in a line: ELISA-based TransAM NRF2-ARE binding assay with KYSE70 nuclear extracts. An outline of the steps: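 TransAM ELISA: nuclear extract from untreated KYSE70 cells (20 μg/well) added to wells containing ARE oligonucleotide. Test compound, competitor or mutated competitor added, then 1 h incubation with mild agitation and washing. Anti-NRF2 antibody 1 h, then HRP-conjugated secondary antibody and substrate; A450nm read.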
Chain of NRF2-ARE binding (Q16236 whole entry W24C): as the sequence (Q16236 whole entry) above, with W24C counted along it
(An ELISA detects its analyte on a solid surface through an enzyme-linked reagent.)

The target in data set [15] is DHFR (Homo sapiens, UniProt P00374). The experiment in a line: DHFR activity assay kit. As to conditions: KYSE70 cells. The class given is biochemical. In a few lines: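 Kit-based DHFR enzymatic assay followed by the decrease in A340nm over time; methotrexate 1 μM as reference DHFR inhibitor.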
Chain of DHFR (P00374 whole entry): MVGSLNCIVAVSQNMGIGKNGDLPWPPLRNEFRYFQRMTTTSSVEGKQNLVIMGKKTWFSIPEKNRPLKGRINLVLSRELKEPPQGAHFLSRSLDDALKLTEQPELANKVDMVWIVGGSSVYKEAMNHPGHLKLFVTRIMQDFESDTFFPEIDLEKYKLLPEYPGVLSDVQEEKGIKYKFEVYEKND
The conditions of data set [16]: humans, 50 mg/day, p.o., 3 weeks; cited from earlier work.
Data set [17] deals with global translation. The experiment in a line: Protein synthesis assay. In kind it is cell-based, human. The following applies: KYSE70; PYR 10 μM, MIT 20 nM; CHX positive control. An outline of the steps: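 KYSE70 cells (37 °C, 5% CO₂) seeded at 2000 cells/well in 96-well plates; exposed to test compound or cycloheximide (positive control) in triplicate. Global translation measured with a commercial protein synthesis assay kit per manufacturer's protocol; cells imaged on a high-content imager.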

Data set [18] is described as follows: Pharmacokinetics of PYR in mice, i.p. In kind it is in vivo. As to conditions: 30 mg/kg/day; extrapolated from literature Cmax.

The term IC50 denotes the concentration that inhibits the measured activity by half. Broadly, the Cmax is the peak of the concentration-time curve.

Like-named read-outs stand apart in the source and are kept apart here. Bounds are passed on as bounds.

Chain of NRF2 ubiquitination (KYSE450) (Q16236 whole entry): as the sequence (Q16236 whole entry) above
Chain of NRF2 (NRF2^Mut-KYSE180) (Q16236 whole entry D77V): as the sequence (Q16236 whole entry) above, with D77V counted along it
Chain of NRF2 ubiquitination (KYSE180) (Q16236 whole entry D77V): as the sequence (Q16236 whole entry) above, with D77V counted along it

For the compound `CCc1nc(N)nc(N)c1-c1ccc(Cl)cc1` [PYR, Pyrimethamine], the “Effect on NRF2 half-life” value is listed as “not changed” in data set [1] and “shortened NRF2 half-life” in data set [3]. For the same compound, the “Expression of nuclear NRF2 and cytoplasmic NQO1” value was “inhibited the expression of nuclear NRF2 and cytoplasmic NQO1 in a dose- and time-dependent manner” in [2]; “inhibited the expression of nuclear NRF2 and cytoplasmic NQO1 in a dose- and time-dependent manner” in [10]. Besides, the “Myelosuppression (complete blood count)” value in [4] (30 mg/kg/day) is “not myelosuppressive”; in [4] (60 mg/kg/day, p.o., 4 weeks) it was “resulted in myelosuppression including leukopenia and lymphopenia”. For the same compound, the “Impact on body weight and general health” value in [4] (15, 30 and 60 mg/kg/day, p.o., 4 weeks) was “did not observe any negative impact”. For the same compound, the “Overall mRNA expression level of human NRF2 target genes” value in [5] was “significantly reduced”. Moreover, in [6], the NRF2 expression result is “upregulated NRF2 expression”. For the same compound, the half-maximal inhibitory concentration (IC50) in data set [7] is 1.17 µM; in [13] it was 0.23 µM. Also, the NRF2 ubiquitination result was “slightly promoted NRF2 ubiquitination” in [8] and “promoted NRF2 ubiquitination” in data set [11]. Moreover, in data set [9], the “Overall mRNA expression level of mouse NRF2 target genes in the esophageal epithelium” value is “significantly inhibited the overall mRNA expression level”. Further, the Cmax in [12] (12.5 mg/kg) was 8.04 µM; in [12] (25 mg/kg), 18.5 µM; in [12] (50 mg/kg), 35.8 µM; in data set [12] (75 mg/kg), 28.2 µM; in data set [16], 8.28 µM. The NRF2-ARE binding activity result in data set [14] is given as “did not observe any changes”. Moreover, the “Concentration from which DHFR activity is significantly inhibited” value in data set [15] is ≥ 5 µM. The Global translation entry in data set [17] was “Neither PYR (10 μM) nor MIT (20 nM) inhibited global translation”. The “Concentration expected in mouse tissues” value in data set [18] is ~10 µM.
